As usually defined, the solubility is the concentration that dissolves in the medium under given conditions. Low readings indicate little dissolved substance, high ones much dissolved substance. Broadly, the logD is lipophilicity at a set pH, counting ionised and neutral species. Read a low logD as a more hydrophilic compound. What is called pEC50 is the negative decadic logarithm of the EC50, by convention in mol/L.

pEC50: −log10 of the molar value. ≈ marks a conversion by molar mass, not a printed value.

Data set [1] is described as follows: Solubility of the compound in pH 7.4 PBS buffer at 300 uM after 24 hrs by HPLC-ESI-MS analysis. It counts as physicochemical. An outline of the steps:
(§1)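 Dried 1 mM stock (300 µL) was redissolved in 1 mL PBS pH 7.4 or acid solution pH 1.0 (nominal about 300 µM). Stirred 24 h at r.t., centrifuged, diluted 1:100 or 1:10, then quantified by HPLC-ESI-MS/MS in MRM mode against a 6-point calibration (0.01–10 µM).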

Data set [2] concerns the target albumin (Bos taurus, UniProt P02769). The data set can be described thus: Binding affinity to bovine serum albumin at 10 uM after 24 hrs by equilibrium dialysis method. Particulars: cattle, read-out: PB (converted). It counts as ADME. In general terms: Equilibrium dialysis compares concentrations on both sides of a semipermeable membrane.
The nature of data set [3]: Octanol-HCl distribution coefficient, log P of the compound at pH 1 at 1 uM after 24 hrs by shake flask method. It counts as physicochemical. Summed up: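 Shake-flask method, 1 µM bile acid in mutually pre-saturated 1-octanol/DPBS pH 7.4 or 1-octanol/HCl pH 1.0 (50:50). Equilibrated 24 h with stirring at r.t., then centrifuged. Aqueous-phase concentration before and after partition measured by HPLC-ESI-MS/MS.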

Data set [4] can be described thus: Solubility of the compound in pH 1 HCl solution at 300 uM after 24 hrs by HPLC-ESI-MS analysis. It is filed as physicochemical. Summed up:
as §1

Data set [5] has as its target T1, Bile acid receptor (Homo sapiens, UniProt Q96RI1).
T1 sequence (Q96RI1 whole entry): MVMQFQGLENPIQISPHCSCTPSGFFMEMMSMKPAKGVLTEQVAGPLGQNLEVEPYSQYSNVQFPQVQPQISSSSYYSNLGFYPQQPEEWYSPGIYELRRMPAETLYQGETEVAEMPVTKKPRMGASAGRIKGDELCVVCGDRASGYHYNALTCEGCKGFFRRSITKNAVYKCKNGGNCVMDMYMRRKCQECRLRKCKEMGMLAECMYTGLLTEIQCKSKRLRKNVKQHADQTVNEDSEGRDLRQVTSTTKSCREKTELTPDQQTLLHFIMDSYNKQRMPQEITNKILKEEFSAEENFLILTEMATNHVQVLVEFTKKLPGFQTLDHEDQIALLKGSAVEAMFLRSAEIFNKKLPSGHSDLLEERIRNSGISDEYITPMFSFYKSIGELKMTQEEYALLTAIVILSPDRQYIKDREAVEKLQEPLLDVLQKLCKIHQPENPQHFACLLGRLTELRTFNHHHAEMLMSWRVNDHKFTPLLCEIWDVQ
Briefly: Agonist activity at GST-tagged FXR-LBD (unknown origin) assessed as biotin-labeled SRC-1 recruitment after 30 mins by Alpha Screen assay. A general note: Alpha assays give light when donor and acceptor beads are brought close together.

The target of data set [6] is T2, Bile acid receptor (Homo sapiens) (UniProt Q96RI1).
T2 sequence (whole entry): T1 sequence (Q96RI1 whole entry)
Briefly: Agonist activity at GST-tagged FXR-LBD (unknown origin) assessed as biotin-labeled SRC-1 recruitment after 30 mins by Alpha Screen assay relative to CDCA. Summed up: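 GST-FXR-LBD (10 nM) with biotinylated SRC-1 peptide (30 nM), anti-GST acceptor and streptavidin donor beads; buffer 50 mM Tris pH 7.4, 50 mM KCl, 0.1% BSA, 1 mM DTT. Compound in DMSO, 30 min r.t., then beads 4 h dark r.t.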

albumin, sequence (P02769 whole entry): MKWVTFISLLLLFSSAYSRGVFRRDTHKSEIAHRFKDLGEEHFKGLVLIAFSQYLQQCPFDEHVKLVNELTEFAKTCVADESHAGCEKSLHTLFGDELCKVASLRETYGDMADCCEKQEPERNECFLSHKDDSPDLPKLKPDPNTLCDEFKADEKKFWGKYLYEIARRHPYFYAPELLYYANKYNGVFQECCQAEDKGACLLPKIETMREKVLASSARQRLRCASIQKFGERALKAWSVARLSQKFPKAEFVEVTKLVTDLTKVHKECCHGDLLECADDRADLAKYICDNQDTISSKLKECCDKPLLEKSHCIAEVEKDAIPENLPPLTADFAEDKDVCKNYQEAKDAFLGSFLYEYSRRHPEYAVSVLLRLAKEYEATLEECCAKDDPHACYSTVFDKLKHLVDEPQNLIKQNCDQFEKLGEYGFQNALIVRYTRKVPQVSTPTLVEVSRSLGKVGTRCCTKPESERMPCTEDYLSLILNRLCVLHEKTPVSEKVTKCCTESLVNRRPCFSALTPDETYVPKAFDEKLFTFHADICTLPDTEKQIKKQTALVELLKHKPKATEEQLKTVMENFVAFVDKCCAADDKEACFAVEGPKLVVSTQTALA

Consider `C[C@H](CCC(=O)O)[C@H]1CC[C@H]2[C@@H]3[C@H](O)C[C@@H]4C[C@H](O)CC[C@]4(C)[C@H]3CC[C@]12C` [CHENODIOL], for which the solubility at 24 h, 300 µM in data set [1] worked out at 282 µM (≈ 111 µg/mL); in data set [4], 33 µM (≈ 13 µg/mL). The fraction unbound at 24 h, 10 µM in data set [2] was 0.015. The logD at 24 h, 1 µM in data set [3] stood at 2.5.

Take `C[C@H](CCC(=O)O)[C@H]1CC[C@H]2[C@@H]3CC[C@@H]4C[C@H](O)CC[C@]4(C)[C@H]3C[C@H](O)[C@]12C` [DEOXYCHOLIC ACID]: the pEC50 in data set [5] was 4.35. Besides, in data set [6], the Efficacy was found to be 7%.

For the origin of these results see ChEMBL document CHEMBL4145453, “Synthesis, physicochemical properties, and biological activity of bile acids 3-glucuronides: Novel insights into bile acid signalling and detoxification” (Eur J Med Chem, 2018).
